Legend:
Type in all cases: functional, cell-based, Homo sapiens
SK-MEL-25 [1] = assay: Cytotoxic activity was determined in vitro in SK-MEL-25 cell line culture at pH 6.8
In short: (§1)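 Seeded at 2×10^6 cells/plate. Next day, switched to pH 6.8 medium (1.3 g NaHCO3/L, serum acidified with 1 N HCl) and equilibrated in 5% CO2. Exposed for 2 h at 37°C in quadruplicate to 50–0.8 µg/mL (1:2 series; acetone ≤5%), then given drug-free pH 7.4 medium until controls were confluent. Read by formaldehyde fixation and crystal violet at 550 nm. IC50 from dose–response curves, mean of four assays ± SD.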

SK-OV-3 [2] = assay: Cytotoxic activity was determined in vitro in SK-OV-3 cell line culture at pH 7.4
In short: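 With 1×10^6 cells/plate seeded, medium was changed the next day to pH 7.4 (2.2 g NaHCO3/L) under 5% CO2. Cells were exposed 2 h at 37°C in quadruplicate to a 1:2 series of 50–0.8 µg/mL (acetone ≤5%), then given drug-free pH 7.4 medium until controls were confluent. Crystal violet read at 550 nm after formaldehyde fixation. IC50 from curves; mean of four assays ± SD.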

SK-OV-3 [3] = assay: Cytotoxic activity was determined in vitro in SK-OV-3 cell line culture at pH 6.8
In short: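 SK-OV-3 seeded at 1×10^6 cells/plate. Next day, placed in pH 6.8 medium (1.3 g NaHCO3/L, HCl-treated serum, 5% CO2). Given 2 h at 37°C, in quadruplicate, of 50–0.8 µg/mL (1:2; acetone ≤5%), then drug-free pH 7.4 medium until controls were confluent. Formaldehyde-fixed and crystal violet-stained, A550. IC50 from dose–response curves, mean of four assays ± SD.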

LXF-289 cell line [4] = assay: Cytotoxic activity was determined in vitro in LXF-289 cell line culture at pH 6.8; in short: as §1
LXF-289 cell line [5] = assay: Cytotoxic activity was determined in vitro in LXF-289 cell line culture at pH 7.4
In short: (§2)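 Plated at 2×10^6 cells/plate. After one day, medium was replaced with pH 7.4 medium (2.2 g NaHCO3/L) and equilibrated under 5% CO2. Cells got 2 h at 37°C, in quadruplicate, of a 1:2 series 50–0.8 µg/mL (acetone ≤5%), then drug-free pH 7.4 medium for 24–96 h until controls were confluent. Fixed with 3% formaldehyde, stained with 1% crystal violet, A550. IC50 from dose–response curves; mean of four assays ± SD.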

Calu-6 [6] = assay: Cytotoxic activity was determined in vitro in Calu-6 cell line culture at pH 6.8; in short: as §1
MCF7 [7] = assay: Cytotoxic activity was determined in vitro in MCF-7 cell line culture at pH 6.8
In short: (§3)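 Cells at 2×10^6/plate were moved the next day into pH 6.8 medium (1.3 g NaHCO3/L; serum given 1 N HCl; 30 min 5% CO2). Treated 2 h at 37°C, quadruplicate, 50–0.8 µg/mL in 1:2 steps (acetone ≤5%), then grown in drug-free pH 7.4 medium to control confluence. Crystal violet stain eluted with ethanol/1% acetic acid before A550. IC50 from curves, mean of four assays ± SD.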

SK-MEL-25 [8] = assay: Cytotoxic activity was determined in vitro in SK-MEL-25 cell line culture at pH 7.4; in short: as §2
Calu-6 [9] = assay: Cytotoxic activity was determined in vitro in Calu-6 cell line culture at pH 7.4; in short: as §2
KB [10] = assay: Cytotoxic activity was determined in vitro in KB cell line culture at pH 7.4
In short: (§4)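 Using pH 7.4 medium (2.2 g NaHCO3/L) on cells plated a day earlier at 2×10^6/plate, with equilibration in 5% CO2. Compounds were applied for 2 h at 37°C in quadruplicate at 50–0.8 µg/mL (1:2; acetone ≤5%), followed by drug-free pH 7.4 medium until controls were confluent. Fixed and stained with crystal violet, dye eluted with ethanol/1% acetic acid, read at 550 nm. IC50 from curves, mean of four ± SD.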

KB [11] = assay: Cytotoxic activity was determined in vitro in KB cell line culture at pH 6.8; in short: as §3
MCF7 [12] = assay: Cytotoxic activity was determined in vitro in MCF-7 cell line culture at pH 7.4; in short: as §4

Substance	IC50 (SK-MEL-25 [1]) [µM]	IC50 (SK-OV-3 [2]) [µM]	IC50 (SK-OV-3 [3]) [µM]	IC50 (LXF-289 cell line [4]) [µM]	IC50 (LXF-289 cell line [5]) [µM]	IC50 (Calu-6 [6]) [µM]	IC50 (MCF7 [7]) [µM]	IC50 (SK-MEL-25 [8]) [µM]	IC50 (Calu-6 [9]) [µM]	IC50 (KB [10]) [µM]	IC50 (KB [11]) [µM]	IC50 (MCF7 [12]) [µM]
2,6-bis(2,2-dimethyl-3-phenylpropoxy)-1,3,5,7-tetrathia-4-platinaspiro[3.3]heptane	> 50	> 50	> 50	> 50	> 50	10	> 50	> 50	17	> 50	> 50	> 50
2,6-bis(2,2-dimethylpropoxy)-1,3,5,7-tetrathia-4-platinaspiro[3.3]heptane	72	> 86	> 86	59	75	25	62	83	27	> 96	> 96	> 86
2,6-bis(2-methylbutoxy)-1,3,5,7-tetrathia-4-platinaspiro[3.3]heptane	17	35	23	19	44	9	19	32	19	39	31	27
2,6-bis(2-methylpropoxy)-1,3,5,7-tetrathia-4-platinaspiro[3.3]heptane	15	61	32	19	37	9	27	21	10	47	30	23
2,6-bis(3-methylbutoxy)-1,3,5,7-tetrathia-4-platinaspiro[3.3]heptane	20	21	24	23	71	6	23	35	21	19	35	40
2,6-bis(cyclohexyloxy)-1,3,5,7-tetrathia-4-platinaspiro[3.3]heptane	3	12	9	6	12	3	5	8	8	9	6	9
2,6-bis(cyclopentyloxy)-1,3,5,7-tetrathia-4-platinaspiro[3.3]heptane	5	26	17	37	38	3	5	9	5	24	14	10
2,6-bis(cyclopropylmethoxy)-1,3,5,7-tetrathia-4-platinaspiro[3.3]heptane	64	67	95	> 102	> 102	17	95	85	33	72	33	90
2,6-bis(hexyloxy)-1,3,5,7-tetrathia-4-platinaspiro[3.3]heptane	37	130	102	> 91	> 91	23	44	70	37	> 91	64	47
2,6-bis(nonyloxy)-1,3,5,7-tetrathia-4-platinaspiro[3.3]heptane	> 76	> 76	> 76	38	53	> 76	24	> 76	> 76	> 76	> 76	30
2,6-bis(octyloxy)-1,3,5,7-tetrathia-4-platinaspiro[3.3]heptane	56	> 83	> 83	30	83	23	31	> 83	56	> 83	> 83	31
2,6-bis(pentan-3-yloxy)-1,3,5,7-tetrathia-4-platinaspiro[3.3]heptane	5	5	8	8	10	3	5	9	5	5	4	6
2,6-bis(pentyloxy)-1,3,5,7-tetrathia-4-platinaspiro[3.3]heptane	19	66	31	38	62	9	10	32	15	25	16	34
2,6-bis(propan-2-yloxy)-1,3,5,7-tetrathia-4-platinaspiro[3.3]heptane	6	33	14	10	30	6	3	12	10	10	6	7
2,6-bis({tricyclo[5.2.2.0^{2,6}]undecan-8-yloxy})-1,3,5,7-tetrathia-4-platinaspiro[3.3]heptane	> 38	> 38	> 38	> 38	> 38	8	32	> 38	18	> 77	> 77	> 38
2,6-bis[(3,3-dimethylbutan-2-yl)oxy]-1,3,5,7-tetrathia-4-platinaspiro[3.3]heptane	10	34	18	15	18	9	7	11	9	7	5	9
2,6-dibutoxy-1,3,5,7-tetrathia-4-platinaspiro[3.3]heptane	10	90	33	24	39	7	7	22	19	32	16	25
2,6-dicyclobutoxy-1,3,5,7-tetrathia-4-platinaspiro[3.3]heptane	7	19	17	37	44	3	11	12	7	20	6	21
2,6-diethoxy-1,3,5,7-tetrathia-4-platinaspiro[3.3]heptane	21	98	86	45	91	21	12	56	24	58	18	47
